Data set [1] addresses 5-hydroxytryptamine receptor 2A (Homo sapiens, UniProt P28223). As to the kind of experiment: Ability to displace [3H]ketanserin binding to human 5-hydroxytryptamine 2A receptor stably expressed in CHO cells. Type of data set: cell-based. In a few lines: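 Membranes from CHO cells stably expressing human 5-HT2A, homogenized in 50 mM Tris-HCl pH 7.5, at 2 mg wet weight/mL. Ki from nonlinear least-squares regression, geometric mean of at least three determinations.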

Data set [2] addresses T1, Adrenergic receptor alpha-1 (Rattus norvegicus, UniProt P15823+P23944+P43140).
T1 sequence (P15823 whole entry): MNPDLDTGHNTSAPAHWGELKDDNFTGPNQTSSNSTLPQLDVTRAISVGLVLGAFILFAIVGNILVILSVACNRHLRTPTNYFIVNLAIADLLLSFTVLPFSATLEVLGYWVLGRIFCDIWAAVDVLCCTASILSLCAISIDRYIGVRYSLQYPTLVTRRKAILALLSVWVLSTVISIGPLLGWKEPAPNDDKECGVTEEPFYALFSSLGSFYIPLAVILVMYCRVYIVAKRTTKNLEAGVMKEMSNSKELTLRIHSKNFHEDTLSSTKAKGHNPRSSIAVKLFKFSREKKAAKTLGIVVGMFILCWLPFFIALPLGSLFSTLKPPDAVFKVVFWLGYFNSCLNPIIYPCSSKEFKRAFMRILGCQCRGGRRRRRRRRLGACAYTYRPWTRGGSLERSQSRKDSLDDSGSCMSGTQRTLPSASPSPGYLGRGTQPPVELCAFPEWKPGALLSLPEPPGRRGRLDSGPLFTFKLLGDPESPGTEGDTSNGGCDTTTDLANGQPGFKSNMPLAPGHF
T1 sequence (P23944 whole entry): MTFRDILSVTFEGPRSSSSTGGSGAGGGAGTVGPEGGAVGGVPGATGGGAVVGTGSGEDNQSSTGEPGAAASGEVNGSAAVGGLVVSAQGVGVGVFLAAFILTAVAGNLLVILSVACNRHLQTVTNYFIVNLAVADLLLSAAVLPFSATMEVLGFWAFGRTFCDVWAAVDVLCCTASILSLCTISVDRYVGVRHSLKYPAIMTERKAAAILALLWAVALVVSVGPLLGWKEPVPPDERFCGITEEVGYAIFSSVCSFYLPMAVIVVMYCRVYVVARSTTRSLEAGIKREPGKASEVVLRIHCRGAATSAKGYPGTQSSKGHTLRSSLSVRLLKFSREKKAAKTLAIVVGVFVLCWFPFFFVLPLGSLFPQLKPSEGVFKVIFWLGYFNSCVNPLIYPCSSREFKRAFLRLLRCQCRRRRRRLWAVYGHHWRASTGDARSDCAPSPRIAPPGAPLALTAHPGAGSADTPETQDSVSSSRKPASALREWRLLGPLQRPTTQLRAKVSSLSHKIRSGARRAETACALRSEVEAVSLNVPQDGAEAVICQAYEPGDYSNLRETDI
T1 sequence (P43140 whole entry): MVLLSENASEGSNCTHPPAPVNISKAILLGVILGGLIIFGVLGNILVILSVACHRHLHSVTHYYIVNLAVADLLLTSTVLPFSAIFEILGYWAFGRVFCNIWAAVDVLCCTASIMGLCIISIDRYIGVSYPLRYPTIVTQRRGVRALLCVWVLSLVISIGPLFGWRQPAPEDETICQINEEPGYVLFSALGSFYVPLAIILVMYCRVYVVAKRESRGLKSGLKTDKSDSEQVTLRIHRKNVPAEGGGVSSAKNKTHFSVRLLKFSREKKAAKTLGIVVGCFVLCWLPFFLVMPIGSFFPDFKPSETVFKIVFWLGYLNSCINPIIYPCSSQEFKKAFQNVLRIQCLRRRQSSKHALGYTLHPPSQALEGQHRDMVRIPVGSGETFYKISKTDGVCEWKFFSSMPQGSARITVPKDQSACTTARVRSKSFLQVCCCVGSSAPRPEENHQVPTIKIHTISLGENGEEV
As to the kind of experiment: Ability to displace [3H]-prazosin binding to rat cortical membranes expressing Alpha-1 adrenergic receptors.

The next data set addresses D(2) dopamine receptor (Homo sapiens, UniProt P14416). As to the kind of experiment: Ability to displace [3H]spiperone binding to CHO cells stably expressing dopamine receptor D2. Type of data set: cell-based.
Data set [3] deals with Voltage-gated inwardly rectifying potassium channel KCNH2 (Homo sapiens, UniProt Q12809). As to the kind of experiment: Displacement of [3H]dofetilide from HEK cells expressing hERG voltage dependent IKr potassium channel Kv11.1.
Data set [4] addresses T2, 5-hydroxytryptamine receptor 2C (Homo sapiens, UniProt P28335).
T2 sequence (P28335 whole entry): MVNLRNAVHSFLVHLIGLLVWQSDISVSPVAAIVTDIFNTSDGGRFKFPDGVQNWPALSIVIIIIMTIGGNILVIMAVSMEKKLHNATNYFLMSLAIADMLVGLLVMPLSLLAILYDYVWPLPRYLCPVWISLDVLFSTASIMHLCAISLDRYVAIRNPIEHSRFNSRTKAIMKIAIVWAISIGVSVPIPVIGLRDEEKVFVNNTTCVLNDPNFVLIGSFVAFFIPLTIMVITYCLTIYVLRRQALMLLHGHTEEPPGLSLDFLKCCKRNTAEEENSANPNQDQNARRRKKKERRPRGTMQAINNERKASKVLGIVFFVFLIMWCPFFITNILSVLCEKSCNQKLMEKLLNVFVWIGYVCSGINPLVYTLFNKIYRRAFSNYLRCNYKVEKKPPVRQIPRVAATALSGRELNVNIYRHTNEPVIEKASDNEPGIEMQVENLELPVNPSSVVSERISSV
The data set is described as follows: Ability to displace [3H]mesulergine binding to human 5-hydroxytryptamine 2C receptor stably expressed in CHO cells. The format is cell-based.

The nature of data set [5]: Area under the concentration-time curve for 0-4 hr after 2 mg/kg po in rat. The format is ADME, organism-based. Set-up: time < 4 hr, dose 2 mg/kg, route oral. Conditions: in vivo. In a few lines:
(§1)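 Male Sprague-Dawley rats (~300 g) gavaged at 2 mg/kg (5 mL/kg of 0.5% methocel A4C suspension), five rats; one rat culled per time point up to 4 h for blood. Samples get internal standard and are extracted into ethyl acetate, then LC-MS single ion recording.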

Data set [6] is described as follows: Maximum blood concentration after oral dosing at 2 mg/kg in rat. The format is ADME, organism-based. Set-up: dose 2 mg/kg, route oral. In a few lines: as §1

Molecules are shown by their SMILES.

Sequence of D(2) dopamine receptor (P14416 whole entry): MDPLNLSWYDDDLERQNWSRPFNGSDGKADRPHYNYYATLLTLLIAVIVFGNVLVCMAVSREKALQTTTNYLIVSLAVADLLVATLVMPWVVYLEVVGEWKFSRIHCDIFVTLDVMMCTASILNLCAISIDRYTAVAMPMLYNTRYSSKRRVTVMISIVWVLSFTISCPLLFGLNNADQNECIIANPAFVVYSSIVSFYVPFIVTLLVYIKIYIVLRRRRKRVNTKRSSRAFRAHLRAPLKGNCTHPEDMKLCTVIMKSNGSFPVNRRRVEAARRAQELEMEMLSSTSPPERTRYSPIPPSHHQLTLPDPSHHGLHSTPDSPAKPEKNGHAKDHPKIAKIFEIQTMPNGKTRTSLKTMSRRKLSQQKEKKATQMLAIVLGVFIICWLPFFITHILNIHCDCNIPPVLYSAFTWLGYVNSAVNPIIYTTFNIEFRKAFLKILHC
Sequence of 5-hydroxytryptamine receptor 2A (P28223 whole entry): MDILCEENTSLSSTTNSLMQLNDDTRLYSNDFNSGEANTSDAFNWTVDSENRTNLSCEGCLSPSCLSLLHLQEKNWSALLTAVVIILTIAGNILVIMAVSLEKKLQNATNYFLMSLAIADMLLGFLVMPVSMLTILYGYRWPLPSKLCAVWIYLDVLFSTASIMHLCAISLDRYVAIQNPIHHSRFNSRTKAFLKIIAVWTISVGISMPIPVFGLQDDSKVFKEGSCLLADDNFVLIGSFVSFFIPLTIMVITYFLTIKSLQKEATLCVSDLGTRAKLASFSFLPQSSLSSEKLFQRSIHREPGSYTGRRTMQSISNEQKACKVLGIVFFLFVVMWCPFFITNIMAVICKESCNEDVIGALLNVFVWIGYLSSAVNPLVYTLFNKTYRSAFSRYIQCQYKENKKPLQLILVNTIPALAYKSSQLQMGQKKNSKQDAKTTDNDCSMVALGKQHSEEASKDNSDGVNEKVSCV
Sequence of Voltage-gated inwardly rectifying potassium channel KCNH2 (Q12809 whole entry): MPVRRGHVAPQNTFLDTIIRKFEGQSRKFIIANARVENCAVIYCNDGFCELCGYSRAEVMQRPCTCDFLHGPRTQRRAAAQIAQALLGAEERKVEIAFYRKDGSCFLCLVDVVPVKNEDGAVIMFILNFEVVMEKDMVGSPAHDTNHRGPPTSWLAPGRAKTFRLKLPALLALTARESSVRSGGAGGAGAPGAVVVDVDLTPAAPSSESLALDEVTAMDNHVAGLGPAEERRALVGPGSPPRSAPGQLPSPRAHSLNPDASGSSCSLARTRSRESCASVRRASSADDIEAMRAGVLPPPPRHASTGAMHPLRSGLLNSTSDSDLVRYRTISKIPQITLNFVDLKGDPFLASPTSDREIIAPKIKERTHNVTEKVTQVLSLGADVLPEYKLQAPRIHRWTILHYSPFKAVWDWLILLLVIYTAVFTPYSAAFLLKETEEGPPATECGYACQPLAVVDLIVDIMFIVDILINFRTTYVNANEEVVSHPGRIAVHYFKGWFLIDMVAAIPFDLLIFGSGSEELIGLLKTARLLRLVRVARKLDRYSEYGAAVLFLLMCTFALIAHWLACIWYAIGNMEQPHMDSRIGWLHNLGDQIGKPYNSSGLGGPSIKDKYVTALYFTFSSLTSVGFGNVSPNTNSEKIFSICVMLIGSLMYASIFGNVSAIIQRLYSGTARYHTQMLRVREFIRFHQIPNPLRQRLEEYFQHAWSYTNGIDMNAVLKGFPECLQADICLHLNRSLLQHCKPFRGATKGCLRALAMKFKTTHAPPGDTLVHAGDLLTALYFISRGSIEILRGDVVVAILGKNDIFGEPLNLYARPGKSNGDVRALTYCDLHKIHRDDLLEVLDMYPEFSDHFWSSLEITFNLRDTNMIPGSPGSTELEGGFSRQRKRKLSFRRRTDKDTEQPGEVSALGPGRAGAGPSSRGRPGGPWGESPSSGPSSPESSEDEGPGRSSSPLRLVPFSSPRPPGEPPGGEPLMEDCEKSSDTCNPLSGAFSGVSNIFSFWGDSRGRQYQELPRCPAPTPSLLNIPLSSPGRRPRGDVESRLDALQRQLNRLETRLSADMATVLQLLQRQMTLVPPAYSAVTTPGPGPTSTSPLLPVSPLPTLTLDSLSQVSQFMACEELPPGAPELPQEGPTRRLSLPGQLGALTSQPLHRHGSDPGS

Consider `Fc1ccc2c([C@@H]3CNCC[C@H]3F)c(-c3ccc4ccccc4c3)[nH]c2c1`, for which the Ki is 0.23 nM in data set [1], 2.1 nM in data set [2], 500 nM on D(2) dopamine receptor and 500 nM in data set [3].
Take `Fc1ccc(-c2[nH]c3cc(F)ccc3c2C2CCCNC2)cc1` (stereo not given): the Ki in data set [1] was determined as 0.09 nM; in data set [4], 16 nM; in data set [2] it was 1.1 nM; at D(2) dopamine receptor it was 28 nM; in data set [3], 1300 nM.
In the case of `Fc1ccc2[nH]c(-c3ccccc3)c([C@@H]3CNCC[C@H]3F)c2c1`, the Ki in data set [1] is 4 nM; in data set [4], 500 nM; in data set [2], 210 nM; on D(2) dopamine receptor, > 1600 nM; in data set [3] it was > 7000 nM.
On to `O[C@@H]1CCNC[C@H]1c1c(-c2ccccc2)[nH]c2ccccc12`, for which the Ki was 3.3 nM in data set [1] and > 1600 nM at D(2) dopamine receptor.
Turning to `Fc1ccc2c([C@@H]3CNCC[C@H]3F)c(-c3ccoc3)[nH]c2c1`, the Ki was 0.54 nM in data set [1], 3.6 nM in data set [2] and > 1600 nM on D(2) dopamine receptor.
Turning to `Fc1ccc2c([C@@H]3CNCC[C@H]3F)c(-c3cccnc3)[nH]c2c1`, the Ki in data set [1] was 0.35 nM; in data set [4], 85 nM; in data set [2] it was 7.3 nM; at D(2) dopamine receptor, > 1600 nM.
As for `Fc1ccc(-c2[nH]c3cc(F)ccc3c2[C@@H]2CNCC[C@H]2F)cc1`, the Ki amounted to 0.12 nM in data set [1]; 19 nM in data set [4]; 2.9 nM in data set [2]; 900 nM at D(2) dopamine receptor; 1600 nM in data set [3]. Besides, the AUC(0-t) at 4 h in data set [5] is 350 ng·h/mL. In data set [6], this molecule registered a Cmax of 149 ng/mL.
With `c1ccc(-c2[nH]c3ccccc3c2C2CNCCO2)cc1` (stereo not given), the Ki is 18 nM in data set [1] and 1600 nM on D(2) dopamine receptor.
`CN1CCCC(c2c(-c3ccccc3)[nH]c3ccccc23)C1` (stereo not given): the Ki in data set [1] was determined as 4.7 nM; in data set [4] it was 150 nM; in data set [2], 30 nM; at D(2) dopamine receptor, 28 nM; in data set [3] it was 9600 nM.
With `F[C@@H]1CCNC[C@H]1c1c(-c2ccccc2)[nH]c2c(Cl)cccc12`, the Ki in data set [1] is 0.69 nM; in data set [4], 154 nM; in data set [2] it was 6.7 nM; at D(2) dopamine receptor, > 1600 nM.
Consider `c1ccc(-c2[nH]c3ccccc3c2C2CCNCC2)cc1`, for which the Ki in data set [4] was 400 nM; in data set [2], 2100 nM; at D(2) dopamine receptor, > 1600 nM; in data set [3], 5700 nM.
As for `c1ccc(-c2[nH]c3ccccc3c2C2CCCNC2)cc1` (stereo not given), the Ki in data set [1] was 0.99 nM; in data set [4], 89 nM; in data set [2] it was 21 nM; on D(2) dopamine receptor, > 1300 nM. Also, the AUC(0-t) at 4 h in data set [5] stood at 47 ng·h/mL. Also, the highest level in data set [6] (Cmax) was 26 ng/mL.
Turning to `CN1CCN(C)C(c2c(-c3ccccc3)[nH]c3ccccc23)C1` (stereo not given), the results for the Ki (in data set [1]; at D(2) dopamine receptor) were 320 nM and > 1600 nM, respectively.
Take `F[C@@H]1CCNC[C@H]1c1c(-c2ccccc2)[nH]c2ccc(Cl)cc12`: the Ki in data set [1] is 10.2 nM; in data set [2], 40 nM; on D(2) dopamine receptor it was > 1600 nM.
Molecule `Fc1ccc2c([C@@H]3CNCC[C@H]3F)c[nH]c2c1` gave a Ki in data set [1] of 70 nM.
As for `F[C@H]1CCNC[C@@H]1c1c(-c2ccccc2)[nH]c2ccccc12`, the Ki in data set [1] is 220 nM; at D(2) dopamine receptor, > 1700 nM.
With `Fc1ccc2c([C@@H]3CNCC[C@H]3F)c(C3CCCCC3)[nH]c2c1`, the Ki is 0.25 nM in data set [1], 5 nM in data set [4], 21 nM in data set [2] and > 1600 nM at D(2) dopamine receptor.
As for `c1ccc(CCN2CCCC(c3c(-c4ccccc4)[nH]c4ccccc34)C2)cc1` (stereo not given), the Ki is 59 nM in data set [1], 2400 nM in data set [4] and 500 nM at D(2) dopamine receptor.
Consider `COC(=O)c1[nH]c2cc(F)ccc2c1[C@@H]1CNCC[C@H]1F`, for which the Ki was 10.4 nM in data set [1], > 2000 nM in data set [4], 7.3 nM in data set [2] and > 1600 nM on D(2) dopamine receptor.
Consider `O=C1NCCN1CCN1CCCC(c2c(-c3ccccc3)[nH]c3ccccc23)C1` (stereo not given), for which the values for the Ki (in data set [1]; in data set [4]; at D(2) dopamine receptor) were 26 nM, 2500 nM and > 1300 nM, respectively. In data set [5], this molecule had an AUC(0-t) at 4 h of 217 ng·h/mL. This molecule came in with a Cmax in data set [6] of 85 ng/mL.
On to `Fc1ccc2c([C@@H]3CNCC[C@H]3F)c(-c3ccsc3)[nH]c2c1`, for which the Ki in data set [1] worked out at 0.11 nM; in data set [4], 50 nM; in data set [2], 2.8 nM; at D(2) dopamine receptor, 1600 nM; in data set [3], 1500 nM.
On to `c1ccc(CN2CCCC(c3c(-c4ccccc4)[nH]c4ccccc34)C2)cc1` (stereo not given), for which the Ki in data set [1] was determined as 20 nM; in data set [4], 2000 nM; in data set [2], 47 nM; at D(2) dopamine receptor it was 1600 nM.
As for `CN1CCCCC1c1c(-c2ccccc2)[nH]c2ccccc12` (stereo not given), the Ki in data set [1] is 14 nM; in data set [4] it was 2000 nM; in data set [2], 99 nM; on D(2) dopamine receptor, > 1700 nM.
With `Fc1ccc2c([C@@H]3CNCC[C@H]3F)c(-c3cccc4ccccc34)[nH]c2c1`, the Ki was found to be 0.34 nM in data set [1], 8.5 nM in data set [2], 1400 nM at D(2) dopamine receptor and 110 nM in data set [3].
For the molecule `O=C(Nc1ccccc1)c1[nH]c2cc(F)ccc2c1[C@@H]1CNCC[C@H]1F`, the inhibitory constant (Ki) in data set [1] is 0.09 nM; in data set [4], 48 nM; in data set [2], 3.9 nM; at D(2) dopamine receptor, > 1600 nM. In data set [5], the AUC(0-t) at 4 h is 8 ng·h/mL. In data set [6], this molecule showed a Cmax of 3 ng/mL.
`Fc1cccc2c([C@@H]3CNCC[C@H]3F)c(-c3ccccc3)[nH]c12`: the Ki in data set [1] is 0.46 nM; in data set [4] it was 132 nM; in data set [2] it was 27 nM; at D(2) dopamine receptor, > 1600 nM.
In the case of `F[C@@H]1CCNC[C@H]1c1c(-c2ccccc2)[nH]c2cc(Cl)ccc12`, the results for the Ki (in data set [1]; in data set [2]; on D(2) dopamine receptor) were 2.3 nM, 16 nM and > 1600 nM, respectively.

What is called Ki is a measure of affinity in units of concentration, obtained from inhibition or displacement. A lower Ki goes with a stronger hold on the target. For orientation: AUC(0-t) means exposure summed from dosing to a finite time, without extrapolation to infinity. The Cmax is the maximum level reached in the sampled fluid or tissue.

The values are drawn from ChEMBL document CHEMBL1134475, “3-(4-Fluoropiperidin-3-yl)-2-phenylindoles as high affinity, selective, and orally bioavailable h5-HT(2A) receptor antagonists” (J Med Chem, 2001).
